Source: ChEMBL document CHEMBL1649280, “Activity of the novel peptide arminin against multiresistant human pathogens shows the considerable potential of phylogenetically ancient organisms as drug sources” (Antimicrob Agents Chemother, 2009)
Activity calls are given as the source filed them. The calls are words filed in the database; no cut-off is given here.

Key:
Staphylococcus aureus [1] = assay: Antibacterial activity against Staphylococcus aureus ATCC 12600 after 2 hrs; assay type: functional
Escherichia coli [2] = assay: Antibacterial activity against vancomycin-resistant ESBL-producing Escherichia coli E4 after 2 hrs; assay type: functional
Enterococcus faecium [3] = assay: Antibacterial activity against vancomycin-resistant Enterococcus faecium 356 after 2 hrs
Staphylococcus aureus [4] = assay: Antibacterial activity against Staphylococcus aureus ATCC 12600 assessed as destruction and detachment of peripheral cell wall at 410 uM after 1.5 hrs by transmission electron microscopy; assay type: functional, organism-based
How it was run: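 S. aureus grown to OD₆₀₀ 0.1, washed twice in 10 mM sodium phosphate pH 7.4 with 1% tryptic soy broth, concentrated to OD₆₀₀ 3.0 (~10⁸ bacteria/ml). Incubated with peptide at 41 or 410 μM for 1.5 h at 37°C with rocking; solvent-only control. CFU plated as growth check. Rest fixed 2 h 1:1 with 10% glutaraldehyde, examined by transmission electron microscopy.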

Staphylococcus aureus [5] = assay: Antibacterial activity against methicillin-resistant Staphylococcus aureus ATCC 33393 after 2 hrs; assay type: functional
Escherichia coli [6] = assay: Antibacterial activity against Escherichia coli DH5alpha by microdilution susceptibility assay in presence of 200 mM of sodium chloride; assay type: functional, organism-based; details: DH5[alpha]
How it was run: (§1)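 Microdilution susceptibility assay in 10 mM sodium phosphate pH 7.4 with 0, 75, 150 or 200 mM NaCl. Activity relative to 0 mM NaCl (set to 1). Mean with standard deviation of two independent experiments, each in duplicate.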

Priestia megaterium [7] = assay: Antibacterial activity against Bacillus megaterium ATCC 14581 by microdilution susceptibility assay in presence of 75 mM of sodium chloride; assay type: functional
How it was run: (§2)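 Microdilution susceptibility assay in 10 mM sodium phosphate buffer, pH 7.4, with NaCl at 0, 75, 150 or 200 mM. Activity is expressed relative to the activity in buffer without NaCl, which is set to 1. Values are means with standard deviations of two independent experiments, each run in duplicate.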

Enterococcus faecium [8] = assay: Antibacterial activity against vancomycin-resistant Enterococcus faecium G71 after 2 hrs
Klebsiella pneumoniae [9] = assay: Antibacterial activity against vancomycin-resistant ESBL-producing Klebsiella pneumoniae ATCC 700603 after 2 hrs; assay type: functional
Priestia megaterium [10] = assay: Antibacterial activity against Bacillus megaterium ATCC 14581 after 2 hrs; assay type: functional
[11] = Toxicity in human RBC assessed as hemolysis at 250 uM after 1 hr; assay type: cell-based; details: erythrocyte
How it was run: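 Human red blood cells were exposed to peptide serially diluted twofold from 250 μM in 50 mM sodium phosphate-150 mM NaCl, pH 7.4, for 1 h. Distilled water gave maximal lysis; buffer with peptide solvent gave spontaneous lysis. Absorbance of diluted supernatants was read at 405 nm. Values are means of two independent experiments, each in duplicate.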

Staphylococcus aureus [12] = assay: Antibacterial activity against methicillin-resistant Staphylococcus aureus after 2 hrs
Escherichia coli [13] = assay: Antibacterial activity against Escherichia coli DH5alpha after 2 hrs; assay type: functional, DH5[alpha]
Staphylococcus aureus [14] = assay: Antibacterial activity against methicillin-resistant Staphylococcus aureus 358 after 2 hrs; assay type: functional
Klebsiella pneumoniae [15] = assay: Antibacterial activity against vancomycin-resistant ESBL-producing Klebsiella pneumoniae GF1 after 2 hrs; assay type: functional
Staphylococcus aureus [16] = assay: Antibacterial activity against methicillin-resistant Staphylococcus aureus 344 after 2 hrs; assay type: functional
Enterococcus faecalis = assay: Antibacterial activity against vancomycin-resistant Enterococcus faecalis ATCC 51299 after 2 hrs; assay type: functional
Staphylococcus aureus [17] = assay: Antibacterial activity against Staphylococcus aureus ATCC 12600 by microdilution susceptibility assay in presence of 200 mM of sodium chloride; assay type: functional, organism-based; how it was run: as §1
Escherichia coli [18] = assay: Antibacterial activity against Escherichia coli DH5alpha by microdilution susceptibility assay in presence of 75 mM of sodium chloride; assay type: functional, DH5[alpha]; how it was run: as §2
Priestia megaterium [19] = assay: Antibacterial activity against Bacillus megaterium ATCC 14581 by microdilution susceptibility assay in presence of 200 mM of sodium chloride; assay type: functional, organism-based; how it was run: as §1
Escherichia coli [20] = assay: Antibacterial activity against vancomycin-resistant ESBL-producing Escherichia coli E9 after 2 hrs; assay type: functional
Staphylococcus aureus [21] = assay: Antibacterial activity against Staphylococcus aureus ATCC 12600 by microdilution susceptibility assay in presence of 75 mM of sodium chloride; assay type: functional; how it was run: as §2
Klebsiella pneumoniae [22] = assay: Antibacterial activity against vancomycin-resistant ESBL-producing Klebsiella pneumoniae GF7 after 2 hrs; assay type: functional
Enterococcus faecium [23] = assay: Antibacterial activity against vancomycin-resistant Enterococcus faecium G70 after 2 hrs
Enterococcus faecium [24] = assay: Antibacterial activity against vancomycin-resistant Enterococcus faecium 354 after 2 hrs
Staphylococcus aureus [25] = assay: Antibacterial activity against methicillin-resistant Staphylococcus aureus ATCC 43300 after 2 hrs; assay type: functional

## H-KPWRFRRAIRRVRWRKVAPYIPFVVKTVGKK-OH
Staphylococcus aureus [1]
  LD90: 0.05 µM
Staphylococcus aureus [1]; Staphylococcus aureus, ATCC 12600, 2 h
  MBC: 0.4 µM
Escherichia coli [2]
  LD90: 0.1 µM
Escherichia coli [2]; Escherichia coli, E4, 2 h
  MBC: 0.4 µM
Enterococcus faecium [3]
  LD90: 0.2 µM
Enterococcus faecium [3]; Enterococcus faecium, 356, 2 h
  MBC: 0.8 µM
Staphylococcus aureus [4]
  Activity: Active
Staphylococcus aureus [5]
  LD90: 0.2 µM
Staphylococcus aureus [5]; Staphylococcus aureus, ATCC 33393, 2 h
  MBC: 0.4 µM
Escherichia coli [6]
  Activity: Active
Priestia megaterium [7]
  fold change (FC): 4
Enterococcus faecium [8]
  LD90: 0.2 µM
Enterococcus faecium [8]; Enterococcus faecium, G71, 2 h
  MBC: 0.4 µM
Klebsiella pneumoniae [9]
  LD90: 0.2 µM
Klebsiella pneumoniae [9]; Klebsiella pneumoniae, ATCC 700603, 2 h
  MBC: 0.8 µM
Priestia megaterium [10]
  LD90: 0.01 µM
Priestia megaterium [10]; Priestia megaterium, ATCC 14581, 2 h
  MBC: 0.1 µM
[11]
  Activity: Non-toxic
Staphylococcus aureus [12]
  LD90: 0.2 µM
Staphylococcus aureus [12]; Staphylococcus aureus, 2 h
  MBC: 0.8 µM
Escherichia coli [13]
  LD90: 0.1 µM
Escherichia coli [13]; Escherichia coli, DH5[alpha], 2 h
  MBC: 0.2 µM
Staphylococcus aureus [14]
  LD90: 0.2 µM
Staphylococcus aureus [14]; Staphylococcus aureus, 358, 2 h
  MBC: 0.4 µM
Klebsiella pneumoniae [15]
  LD90: 0.2 µM
Klebsiella pneumoniae [15]; Klebsiella pneumoniae, GF1, 2 h
  MBC: 0.4 µM
Staphylococcus aureus [16]
  LD90: 0.2 µM
Staphylococcus aureus [16]; Staphylococcus aureus, 344, 2 h
  MBC: 0.8 µM
Enterococcus faecalis
  LD90: 0.8 µM
Enterococcus faecalis; Enterococcus faecalis, ATCC 51299, 2 h
  MBC: 1.6 µM
Staphylococcus aureus [17]
  Activity: Active
Escherichia coli [18]
  fold change (FC): 2
Priestia megaterium [19]
  Activity: Active
Escherichia coli [20]
  LD90: 0.05 µM
Escherichia coli [20]; Escherichia coli, E9, 2 h
  MBC: 0.2 µM
Staphylococcus aureus [21]
  fold change (FC): 4
Klebsiella pneumoniae [22]
  LD90: 0.2 µM
Klebsiella pneumoniae [22]; Klebsiella pneumoniae, GF7, 2 h
  MBC: 0.4 µM
Enterococcus faecium [23]
  LD90: 0.2 µM
Enterococcus faecium [23]; Enterococcus faecium, G70, 2 h
  MBC: 0.4 µM
Enterococcus faecium [24]
  LD90: 0.2 µM
Enterococcus faecium [24]; Enterococcus faecium, 354, 2 h
  MBC: 0.4 µM
Staphylococcus aureus [25]
  LD90: 0.2 µM
Staphylococcus aureus [25]; Staphylococcus aureus, ATCC 43300, 2 h
  MBC: 0.4 µM
